# Legend:
# Plasmodium falciparum [1] = assay: In vitro antimalarial activity against Plasmodium falciparum W-2 Indochina; assay type: functional, organism-based
# Method in brief: (§1)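 [³H]hypoxanthine uptake assay. Compound was dissolved in DMSO and 70% ethanol, diluted in RPMI 1640 with 10% human plasma, then tested over (1.56-100) × 10⁻⁹ M. Parasites (0.5% parasitemia, 1% hematocrit) were incubated 24 h with compound, then [³H]hypoxanthine was added and incubation continued 18 h. Cells were harvested and counted by scintillation. IC50 came from nonlinear regression of concentration-response data.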
# Plasmodium falciparum [2] = assay: In vitro antimalarial activity against Plasmodium falciparum D6 (Sierra Leone); assay type: functional, organism-based; method in brief: as §1
# Plasmodium berghei [3] = assay: Cures in Plasmodium berghei infected mice (Mus musculus) after 3 days at 320 mg/kg; cured 5 of 5; assay type: functional
# Plasmodium berghei [4] = assay: Increased mean survival time (>12-14 days) in Plasmodium berghei infected mice (Mus musculus) after 3days at 20 mg/kg; active in 2 of 5; assay type: functional
# Plasmodium berghei [5] = assay: Increased mean survival time (>12-14 days) in P berghei infected mice (Mus musculus) after 3 days at 80 mg/kg; active in 3 of 5; assay type: functional
# Plasmodium berghei [6] = assay: Cures in Plasmodium berghei infected mice (Mus musculus) after 3 days at 80 mg/kg; cured 1 of 5; assay type: functional
# Plasmodium berghei [7] = assay: Cures in Plasmodium berghei infected mice (Mus musculus) after 3 days at 20 mg/kg; cured 0 of 5; assay type: functional
# Plasmodium berghei [8] = assay: Cures in Plasmodium berghei infected mice (Mus musculus) after 3 days at 80 mg/kg; cured 2 of 5; assay type: functional
# Plasmodium berghei [9] = assay: Cures in Plasmodium berghei infected mice (Mus musculus) after 3 days at 640 mg/kg; cured 5 of 5; assay type: functional
# Plasmodium berghei [10] = assay: Cures in Plasmodium berghei infected mice (Mus musculus) after 3 days at 160 mg/kg; cured 5 of 5; assay type: functional
# Plasmodium berghei [11] = assay: Increased mean survival time (>12-14 days) in Plasmodium berghei infected mice (Mus musculus) after 3 days at 80 mg/kg; active in 1 of 5; assay type: functional
# Plasmodium berghei [12] = assay: Cures in Plasmodium berghei infected mice (Mus musculus) after 3 days at 640 mg/kg; cured 4 of 5; assay type: functional
# Plasmodium berghei [13] = assay: Cures in Plasmodium berghei infected mice (Mus musculus) after 3 days at 80 mg/kg; […]; assay type: functional
# Plasmodium berghei [14] = assay: Cures in Plasmodium berghei infected mice (Mus musculus) after 3 days at 160 mg/kg; cured 1 of 5; assay type: functional
# Plasmodium berghei [15] = assay: Increase in mean survival time (>12-14 days) in Plasmodium berghei infected mice (Mus musculus) after 3 days at 80 mg/kg; active in 1 of 5; assay type: functional
# Plasmodium berghei [16] = assay: Cures in Plasmodium berghei infected mice (Mus musculus) after 3 days at 80 mg/kg; cured 0 of 5; assay type: functional
# Plasmodium berghei [17] = assay: Increased mean survival time (>12-14 days) in P berghei infected mice (Mus musculus) after 3 days at 80 mg/kg; active in 5 of 5; assay type: functional
# Plasmodium berghei [18] = assay: Cures in Plasmodium berghei infected mice (Mus musculus) after 3 days at 320 mg/kg; cured 3 of 5; assay type: functional
# Plasmodium berghei [19] = assay: Increased mean survival time (>12-14 days) in Plasmodium berghei infected mice (Mus musculus) after 3 days at 20 mg/kg; active in 4 of /5; assay type: functional
# Plasmodium berghei [20] = assay: Cures in Plasmodium berghei infected mice (Mus musculus) after 3 days at 20 mg/kg; cured 1 of 5; assay type: functional
smiles,measurement,setting,value
COC(=O)C[C@@H](C)O[C@H]1O[C@@H]2O[C@@]3(C)CC[C@H]4[C@H](C)CC[C@@H]([C@H]1C)[C@@]24OO3,IC50,Plasmodium falciparum [1],0.071 ng/mL
same,IC50,Plasmodium falciparum [2],0.44 ng/mL
C[C@H]1[C@@H](OC[C@H](C)C(=O)O)O[C@@H]2O[C@@]3(C)CC[C@H]4[C@H](C)CC[C@@H]1[C@@]24OO3,IC50,Plasmodium falciparum [1],8.33 ng/mL
same,IC50,Plasmodium falciparum [2],28.7 ng/mL
C[C@H]1[C@@H](O[C@H](C)CC(=O)O)O[C@@H]2O[C@@]3(C)CC[C@H]4[C@H](C)CC[C@@H]1[C@@]24OO3,IC50,Plasmodium falciparum [1],4.42 ng/mL
same,IC50,Plasmodium falciparum [2],36.5 ng/mL
COC(=O)[C@@H](C)CO[C@H]1O[C@@H]2O[C@@]3(C)CC[C@H]4[C@H](C)CC[C@@H]([C@H]1C)[C@@]24OO3,IC50,Plasmodium falciparum [1],0.015 ng/mL
same,IC50,Plasmodium falciparum [2],0.36 ng/mL
COC(=O)[C@H](C)CO[C@H]1O[C@@H]2O[C@@]3(C)CC[C@H]4[C@H](C)CC[C@@H]([C@H]1C)[C@@]24OO3,No. of mice cured,Plasmodium berghei [3],5
same,No. of mice survived,Plasmodium berghei [4],2
same,No. of mice survived,Plasmodium berghei [5],3
same,IC50,Plasmodium falciparum [1],0.057 ng/mL
same,IC50,Plasmodium falciparum [2],2.15 ng/mL
same,No. of mice cured,Plasmodium berghei [6],1
same,No. of mice cured,Plasmodium berghei [7],0
C=C[C@H]1CN2CC[C@H]1C[C@H]2[C@H](O)c1ccnc2ccc(OC)cc12 [QUININE],IC50,Plasmodium falciparum [1],59 ng/mL
same,IC50,Plasmodium falciparum [2],3.61 ng/mL
C[C@@H]1CC[C@H]2[C@@H](C)C(=O)O[C@@H]3O[C@@]4(C)CC[C@@H]1[C@]32OO4 [ARTEMISININ],No. of mice cured,Plasmodium berghei [8],2
same,No. of mice survived,Plasmodium berghei [4],2
same,No. of mice survived,Plasmodium berghei [5],3
same,IC50,Plasmodium falciparum [1],2.6 ng/mL
same,No. of mice cured,Plasmodium berghei [9],5
same,No. of mice cured,Plasmodium berghei [10],5
same,IC50,Plasmodium falciparum [2],2.35 ng/mL
same,No. of mice cured,Plasmodium berghei [7],0
CC1=CO[C@@H]2O[C@]3(C)CC[C@H]4[C@H](C)CC[C@@H]1[C@@]24OO3 [ANHYDRODIHYDROARTEMISININ],No. of mice survived,Plasmodium berghei [11],1
same,No. of mice cured,Plasmodium berghei [12],4
same,No. of mice cured,Plasmodium berghei [8],2
same,IC50,Plasmodium falciparum [1],0.43 ng/mL
same,No. of mice survived,Plasmodium berghei [13],2
same,No. of mice cured,Plasmodium berghei [14],1
same,IC50,Plasmodium falciparum [2],0.83 ng/mL
same,No. of mice survived,Plasmodium berghei [15],1
C[C@H]1[C@@H](OCC23CC4CC(CC(C4)C2)C3)O[C@@H]2O[C@@]3(C)CC[C@H]4[C@H](C)CC[C@@H]1[C@@]24OO3,No. of mice cured,Plasmodium berghei [16],0
same,No. of mice survived,Plasmodium berghei [17],5
same,No. of mice cured,Plasmodium berghei [18],3
same,IC50,Plasmodium falciparum [1],2.11 ng/mL
same,IC50,Plasmodium falciparum [2],2.7 ng/mL
same,No. of mice cured,Plasmodium berghei [7],0
COC(=O)C[C@H](C)O[C@H]1O[C@@H]2O[C@@]3(C)CC[C@H]4[C@H](C)CC[C@@H]([C@H]1C)[C@@]24OO3,No. of mice cured,Plasmodium berghei [3],5
same,IC50,Plasmodium falciparum [1],0.48 ng/mL
same,No. of mice cured,Plasmodium berghei [13],5
same,IC50,Plasmodium falciparum [2],1.91 ng/mL
same,No. of mice survived,Plasmodium berghei [19],4
same,No. of mice cured,Plasmodium berghei [20],1
C[C@H]1[C@@H](OC[C@@H](C)C(=O)O)O[C@@H]2O[C@@]3(C)CC[C@H]4[C@H](C)CC[C@@H]1[C@@]24OO3,IC50,Plasmodium falciparum [1],5.32 ng/mL
same,IC50,Plasmodium falciparum [2],22.2 ng/mL
C[C@H]1[C@@H](O[C@@H](C)CC(=O)O)O[C@@H]2O[C@@]3(C)CC[C@H]4[C@H](C)CC[C@@H]1[C@@]24OO3,IC50,Plasmodium falciparum [1],7.43 ng/mL
same,IC50,Plasmodium falciparum [2],15 ng/mL
